Laboratory results as given in ChEMBL document CHEMBL4689842, “EUbOPEN Chemogenomics Library wave 1” (2021).

Test system: U2OS
Assay: Multiplex assay against U2OS
Format: toxicity, cell-based
Conditions: human
In short: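 Per cents of healthy-nucleus cells form the tubulin, mitochondrial-mass and membrane-permeability phenotype values. Live cells were stained at seeding with Hoechst33342, BioTracker Green Microtubule Cytoskeleton Dye, MitoTracker Red and Annexin V Alexa Fluor 680. After compound addition they were imaged on a CQ1 microscope at 37°C and 5% CO2, and CellPathfinder machine-learning gating split them into Hoechst high-intensity objects or normal cells, normal cells into healthy, pyknosed or fragmented nuclei, and pyknosed cells into mitotic or apoptotic.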

[1] = 12 h, 1 µM, compound concentration 1 uM, replicate 1
[2] = 12 h, 1 µM, compound concentration 1 uM, replicate 2
[3] = 12 h, 10 µM, compound concentration 10 uM, replicate 1
[4] = 12 h, 10 µM, compound concentration 10 uM, replicate 2
[5] = 24 h, 1 µM, compound concentration 1 uM, replicate 1
[6] = 24 h, 1 µM, compound concentration 1 uM, replicate 2
[7] = 24 h, 10 µM, compound concentration 10 uM, replicate 1
[8] = 24 h, 10 µM, compound concentration 10 uM, replicate 2
[9] = 48 h, 1 µM, compound concentration 1 uM, replicate 1
[10] = 48 h, 1 µM, compound concentration 1 uM, replicate 2
[11] = 48 h, 10 µM, compound concentration 10 uM, replicate 1
[12] = 48 h, 10 µM, compound concentration 10 uM, replicate 2

## Cc1csc2c(N[C@@H](C)CN3CCN(S(=O)(=O)c4ccc(Cl)c(Cl)c4)CC3)ncnc12
[1]
  Population Apoptotic (%): 70%
  Population Fragmented Nuclei (%): 14%
  Population Healthy Nuclei (%): 66%
  Population Hoechst High Intensity Objects (%): 8%
  Population Membrane Permeable-Phenotype (%): 4%
  Population Mitochondria Different-Phenotype (%): 31%
  Population Mitotic Cells (%): 30%
  Population Normal (%): 91%
  Population Pyknosed Nuclei (%): 19%
  Population Tubulin-Different-Phenotype (%): 50%
  Total Cell Count: 158
[2]
  Population Apoptotic (%): 16%
  Population Fragmented Nuclei (%): 5%
  Population Healthy Nuclei (%): 84%
  Population Hoechst High Intensity Objects (%): 5%
  Population Membrane Permeable-Phenotype (%): 6%
  Population Mitochondria Different-Phenotype (%): 33%
  Population Mitotic Cells (%): 83%
  Population Normal (%): 95%
  Population Pyknosed Nuclei (%): 10%
  Population Tubulin-Different-Phenotype (%): 47%
  Total Cell Count: 48
[3]
  Population Apoptotic (%): 53%
  Population Fragmented Nuclei (%): 15%
  Population Healthy Nuclei (%): 57%
  Population Hoechst High Intensity Objects (%): 9%
  Population Membrane Permeable-Phenotype (%): 55%
  Population Mitochondria Different-Phenotype (%): 100%
  Population Mitotic Cells (%): 46%
  Population Normal (%): 90%
  Population Pyknosed Nuclei (%): 27%
  Population Tubulin-Different-Phenotype (%): 100%
  Total Cell Count: 114
[4]
  Population Apoptotic (%): 75%
  Population Fragmented Nuclei (%): 12%
  Population Healthy Nuclei (%): 67%
  Population Hoechst High Intensity Objects (%): 4%
  Population Membrane Permeable-Phenotype (%): 56%
  Population Mitochondria Different-Phenotype (%): 98%
  Population Mitotic Cells (%): 25%
  Population Normal (%): 95%
  Population Pyknosed Nuclei (%): 19%
  Population Tubulin-Different-Phenotype (%): 98%
  Total Cell Count: 60
[5]
  Population Apoptotic (%): 73%
  Population Fragmented Nuclei (%): 7%
  Population Healthy Nuclei (%): 78%
  Population Hoechst High Intensity Objects (%): 8%
  Population Membrane Permeable-Phenotype (%): 10%
  Population Mitochondria Different-Phenotype (%): 27%
  Population Mitotic Cells (%): 26%
  Population Normal (%): 91%
  Population Pyknosed Nuclei (%): 13%
  Population Tubulin-Different-Phenotype (%): 45%
  Total Cell Count: 175
[6]
  Population Apoptotic (%): 60%
  Population Fragmented Nuclei (%): 11%
  Population Healthy Nuclei (%): 73%
  Population Hoechst High Intensity Objects (%): 4%
  Population Membrane Permeable-Phenotype (%): 11%
  Population Mitochondria Different-Phenotype (%): 25%
  Population Mitotic Cells (%): 40%
  Population Normal (%): 95%
  Population Pyknosed Nuclei (%): 14%
  Population Tubulin-Different-Phenotype (%): 23%
  Total Cell Count: 64
[7]
  Population Apoptotic (%): 95%
  Population Fragmented Nuclei (%): 18%
  Population Healthy Nuclei (%): 44%
  Population Hoechst High Intensity Objects (%): 5%
  Population Membrane Permeable-Phenotype (%): 75%
  Population Mitochondria Different-Phenotype (%): 100%
  Population Mitotic Cells (%): 4%
  Population Normal (%): 94%
  Population Pyknosed Nuclei (%): 36%
  Population Tubulin-Different-Phenotype (%): 100%
  Total Cell Count: 119
[8]
  Population Apoptotic (%): 80%
  Population Fragmented Nuclei (%): 15%
  Population Healthy Nuclei (%): 57%
  Population Hoechst High Intensity Objects (%): 4%
  Population Membrane Permeable-Phenotype (%): 80%
  Population Mitochondria Different-Phenotype (%): 97%
  Population Mitotic Cells (%): 19%
  Population Normal (%): 95%
  Population Pyknosed Nuclei (%): 26%
  Population Tubulin-Different-Phenotype (%): 97%
  Total Cell Count: 72
[9]
  Population Apoptotic (%): 77%
  Population Fragmented Nuclei (%): 8%
  Population Healthy Nuclei (%): 79%
  Population Hoechst High Intensity Objects (%): 3%
  Population Membrane Permeable-Phenotype (%): 8%
  Population Mitochondria Different-Phenotype (%): 16%
  Population Mitotic Cells (%): 22%
  Population Normal (%): 96%
  Population Pyknosed Nuclei (%): 11%
  Population Tubulin-Different-Phenotype (%): 30%
  Total Cell Count: 243
[10]
  Population Apoptotic (%): 25%
  Population Fragmented Nuclei (%): 12%
  Population Healthy Nuclei (%): 82%
  Population Hoechst High Intensity Objects (%): 4%
  Population Mitochondria Different-Phenotype (%): 12%
  Population Mitotic Cells (%): 75%
  Population Normal (%): 95%
  Population Pyknosed Nuclei (%): 4%
  Population Tubulin-Different-Phenotype (%): 20%
  Total Cell Count: 89
[11]
  Population Apoptotic (%): 87%
  Population Fragmented Nuclei (%): 25%
  Population Healthy Nuclei (%): 30%
  Population Hoechst High Intensity Objects (%): 8%
  Population Membrane Permeable-Phenotype (%): 78%
  Population Mitochondria Different-Phenotype (%): 96%
  Population Mitotic Cells (%): 12%
  Population Normal (%): 91%
  Population Pyknosed Nuclei (%): 43%
  Population Tubulin-Different-Phenotype (%): 100%
  Total Cell Count: 159
[12]
  Population Apoptotic (%): 92%
  Population Fragmented Nuclei (%): 15%
  Population Healthy Nuclei (%): 50%
  Population Hoechst High Intensity Objects (%): 7%
  Population Membrane Permeable-Phenotype (%): 84%
  Population Mitochondria Different-Phenotype (%): 97%
  Population Mitotic Cells (%): 7%
  Population Normal (%): 92%
  Population Pyknosed Nuclei (%): 34%
  Population Tubulin-Different-Phenotype (%): 97%
  Total Cell Count: 91
